This note sets out measurements from ChEMBL document CHEMBL3611968, “Reengineered tricyclic anti-cancer agents” (Bioorg Med Chem, 2015).

Calls of active or inactive are those of the source. The calls are words filed in the database; no cut-off is given here.

For one experiment, the system named is NCI-H1650. Nature of the experiment: Cytotoxicity against human NCI-H1650 cells assessed as growth inhibition after 48 hrs by MTT assay.
Conditions: not given
The class given is functional. The procedure, abridged: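 H1650 cells were exposed to drug for 48 h at five concentrations bracketing 1–40 μM in 10 μM steps, with MTT read-out. GI50 is given only where the data form a sigmoidal dose response.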
By GI50 is commonly meant the concentration at which growth is held to half of that of the control. As for `O=S(=O)(c1ccc(OC(F)(F)F)cc1)N1CCC(=C2c3ccccc3CCc3ccccc32)CC1`, the GI50 entry was “inactive”. Regarding `O=S(=O)(NCCCN1c2ccccc2CCc2ccc(Cl)cc21)c1ccc(Cl)cc1Cl`, the GI50 entry was “inactive”. On the same count and under the same terms, the result for `O=S(=O)(NCCCCN1c2ccccc2CCc2ccc(Cl)cc21)c1ccc(Cl)cc1` reads “inactive”; that for `O=S(=O)(NCCCN(c1ccccc1)c1cccc(Cl)c1)c1ccc(Cl)cc1`, “inactive”; that for `CN(CCCN1c2ccccc2CCc2ccc(Cl)cc21)S(=O)(=O)c1ccc(C(F)(F)F)cc1`, “inactive”. The same measure, in the same setting: in the case of `O=S(=O)(c1ccc(Cl)cc1)N1CCCCC1CCN1c2ccccc2CCc2ccccc21` (centres undefined) it was “inactive”; in that of `O=S(=O)(NCCCN1c2ccccc2CCc2cncnc21)c1ccc(Cl)cc1`, “inactive”; in that of `CCCN1c2ccccc2Sc2ccc(Cl)cc21`, “inactive”.

`Cc1ccccc1S(=O)(=O)NCCCN1c2ccccc2Sc2ccc(Cl)cc21`: the GI50 entry is “inactive”. The same measure, in the same setting: in the case of `O=S(=O)(c1ccc(OC(F)(F)F)cc1)N1CCCCC1CCN1c2ccccc2CCc2ccccc21` (centres undefined) it was “inactive”.

Still in this experiment, the particulars now being: NCI-H1650, 48 h.
On to `O=S(=O)(NCCCN1c2ccccc2CCc2cccnc21)c1ccc(Cl)cc1`, for which the 50% growth inhibitory concentration (GI50) is 27 µM. The same measure, in the same setting: the result for `CN(C)C(=O)NCCCN1c2ccccc2CCc2ccc(Cl)cc21` reads greater than 40 µM; that for `O=S(=O)(NCCCN1c2ccccc2Sc2ccc(Cl)cc21)c1ccc(OC(F)(F)F)cc1`, greater than 40 µM; that for `O=S(=O)(NCC/C=C1/c2ccccc2Sc2ccc(Cl)cc21)c1ccc(OC(F)(F)F)cc1`, 40 µM. Turning to `O=S(=O)(NCCCN1c2ccccc2CCc2ccccc21)c1ccc(N2CCOCC2)cn1`, the GI50 was greater than 40 µM. Consider `O=S(=O)(NCCCN1c2ccccc2CCc2ccc(Cl)cc21)c1cnc(Cl)c(Br)c1`, for which the GI50 was greater than 40 µM. On the same count and under the same terms, in the case of `O=S(=O)(N[C@@H]1CCC[C@@H](N2c3ccccc3CCc3ccccc32)C1)c1ccc(OC(F)(F)F)cc1` it was 18 µM; in that of `O=S(=O)(NCCN1c2ccccc2CCc2ccc(Cl)cc21)c1ccc(OC(F)(F)F)cc1`, 22 µM.

`O=S(=O)(NCCCN1c2ccccc2CCc2ccc(Cl)cc21)c1ccc(F)cc1`: the GI50 was greater than 40 µM. Still for that read-out and setting: in the case of `O=S(=O)(NCCCN1c2ccccc2CCc2ccc(Cl)cc21)c1cc(Cl)c(Cl)s1` it was 18 µM; in that of `O=C1COc2ccc(S(=O)(=O)NCCCN3c4ccccc4CCc4ccccc43)cc2N1`, 22 µM.

Take `O=S(=O)(NC1CCCC(=C2c3ccccc3CCc3ccccc32)C1)c1ccc(OC(F)(F)F)cc1` (centres undefined): the GI50 amounted to 15 µM.

Consider `O=S(=O)(NCCCN1c2ccccc2CCc2ccc(Cl)cc21)c1ccccc1`, for which the GI50 was determined as 25 µM. Same read-out and setting: in the case of `O=S(=O)(NCCCN1c2ccccc2Sc2ccc(Cl)cc21)c1cc(F)cc(F)c1` it was 18 µM; in that of `O=S(=O)(NCCC=C1c2ccccc2CCc2ccccc21)c1ccc(F)cc1`, 20 µM; in that of `O=S(=O)(NCCCN1c2ccccc2CCc2ccc(Cl)cc21)c1ccc(Cl)cc1F`, 20.8 µM.

For `CC(=O)Nc1ncc(S(=O)(=O)NCCCN2c3ccccc3CCc3ccccc32)s1`, the GI50 was greater than 40 µM. The same measure, in the same setting: in the case of `Cc1nn(C)c(C)c1S(=O)(=O)NCCCN1c2ccccc2CCc2ccccc21` it was greater than 40 µM. Still for that read-out and setting: the result for `O=S(=O)(NCCNC1c2ccccc2CCc2ccccc21)c1ccc(Cl)cc1` reads 26 µM; that for `Cn1ccc2c(S(=O)(=O)NCCCN3c4ccccc4CCc4ccccc43)cccc21`, greater than 40 µM; that for `O=S(=O)(NCCCN1c2ccccc2OCc2cccnc21)c1ccc(OC(F)(F)F)cc1`, 19.1 µM. As to `O=S(=O)(N[C@H]1CC[C@@H](N2c3ccccc3CCc3ccccc32)CC1)c1ccc(Cl)cc1`, the 50% growth inhibitory concentration (GI50) was found to be 10 µM. Still for that read-out and setting: in the case of `O=S(=O)(N[C@H]1CC[C@@H](N2c3ccccc3CCc3ccccc32)CC1)c1ccc(OC(F)(F)F)cc1` it was greater than 40 µM; in that of `CC(=O)Nc1ccc(S(=O)(=O)NCCCN2c3ccccc3CCc3ccc(Cl)cc32)cc1`, 15 µM.
